# HIF activator: HIF pathway transcriptional activators, primary screen, cell-based, U2OS HRE-luciferase, luminescence; U2OS HRE-luciferase reporter; normalized: DMSO 0%, desferrioxamine 100%; activation, % at 7.5 µM (by protocol); actives 0.32% (n = 300,000);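 active = mean activation of at least 10% of the iron chelator positive control signal, with at least half of replicates also reaching 10%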
# JMJD2C inh: inhibitors of GASC-1 histone demethylase, primary screen, biochemical, fluorescence, DELFIA europium. inhibition, % at 2.35 µM. Lysine-specific demethylase 4C (Homo sapiens), Q9H3R0. GST-JMJD2C(1-420) H3K9me3 demethylation. actives 0.069% (n = 330,000). AID 2099, 2009;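 active = more than half of a compound's replicate wells show inhibition beyond 50%, single wells judged on their own value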;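 note: signal counts dimethyl H3K9 product captured on neutravidin plate; 0% = median of DMSO wells and 100% = 0.3 times that DMSO median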
# Target sequence (Q9H3R0 1-420 limits assumed): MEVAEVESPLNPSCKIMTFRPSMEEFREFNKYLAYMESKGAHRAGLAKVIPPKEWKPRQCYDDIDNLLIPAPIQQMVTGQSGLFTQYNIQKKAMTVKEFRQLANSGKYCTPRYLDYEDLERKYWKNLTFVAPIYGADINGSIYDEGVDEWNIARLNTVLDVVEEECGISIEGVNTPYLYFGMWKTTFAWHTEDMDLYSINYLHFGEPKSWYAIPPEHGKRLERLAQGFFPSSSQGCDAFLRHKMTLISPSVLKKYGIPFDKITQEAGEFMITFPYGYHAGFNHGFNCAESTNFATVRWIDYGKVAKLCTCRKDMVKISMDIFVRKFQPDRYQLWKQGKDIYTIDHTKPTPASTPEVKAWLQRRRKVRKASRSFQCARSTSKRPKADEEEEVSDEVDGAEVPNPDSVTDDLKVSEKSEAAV
# Mot1-301 SUMO: yeast Mot1-301 growth rescue at high temperature, primary screen, SUMOylation pathway inhibitor project, S. cerevisiae, ATP luminescence, 38.5C | growth rescue, % at 18.8 µM | actives 1% (n = 320,000) | S. cerevisiae Mot1-301 growth rescue; percent above DMSO median, 100 means doubled;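 active = every valid replicate shows activation above 250% relative to neutral control wells; inactive = the rest, any valid replicate at or below 250%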;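 note: OY570 slx delta 5 strain wells were the positive control but not used for scaling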
# T cell modulator: modulators of CD8 T cell-vesicle binding, primary screen, mouse 2C CD8+ T cells, flow cytometry. 2C CD8+ T cell-vesicle binding; active compounds read low. response (vesicle binding), % at 7 µM. actives 0.068% (n = 330,000). AID 2052, 2009;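 active = response, share of CD8 T cells binding vesicles, and their 90th percentile fluorescence all below set limits, cut at about 80% in these data, passing the limit was not always enough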;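 note: values below 100% mean blocked vesicle binding to the CD8+ T cells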
#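 Assay system – 2C mouse CD8+ T cells · Also added – QL9-loaded Drosophila micro-vesicles · Timing – Cell–vesicle co-incubation 1.5 h at 37 °C, staining 20 min on ice · Signal – flow cytometry of vesicle-bound cells · Measure – percent CD8+ FL2 mean versus row control · Controls – Peptide-free naked vesicles (low) and QL9 vesicles with 0.7% DMSO vehicle (high)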
# * = called active by the depositor; i = inactive; / = no result shown. Hits are enriched below; roughly 1.4% of the tested compounds scored in any of these assays.
SMILES,HIF activator,JMJD2C inh,Mot1-301 SUMO,T cell modulator
CC(=O)c1c(C)[nH]c(C(=O)N2CCN(c3ccccn3)CC2)c1C,0.3,0.4,4.1,296.7
COc1ccccc1CNC(=O)c1cc(-c2ccccc2)nn1CC1CC(c2cccnc2)=NO1 (centres undefined),-3.0,57.3*,6.1,660.5
COc1cc(C(C(=O)NC2CCCCC2)N(Cc2cccs2)C(=O)Cc2c[nH]c3ccccc23)cc(OC)c1OC (centres undefined),0.0,52.4*,96.6,317.7
CCCc1nc2ccccc2c(=O)n1/N=C/c1ccccc1O,13.3*,9.4,-5.9,404.2
C[C@@H]1COC(=O)[C@H](Cc2ccc(F)cc2)CC/C=C\C[C@@H](CC(=O)NCCO)C(=O)N1,/,5.7,-9.2,59.6*
CN(C)C=NC(=O)c1cn(-c2ccc(F)cc2)c(=O)c2ccccc12,57.9*,-4.3,-0.5,144.5
O=C(Nc1ccccn1)c1cccc(S(=O)(=O)N2CCCC2)c1,0.2,-2.8,2.4,387.0
O=C(NN=Cc1c(O)ccc2ccccc12)c1ccc2c(c1)OCO2,/,7.1,-6.0,415.9
Cc1noc(C)c1C(=O)NCCc1c(C)[nH]c2ccccc12,-0.3,-12.6,296.1*,144.9
COC(=O)CC1C(=O)NCCN1C(=O)CSc1nnc(Nc2ccc(OC)cc2)s1 (centres undefined),236.2*,10.2,14.3,211.3
O=C(C1CCCN(Cc2ccccc2F)C1)N1CCc2ccccc2C1 (centres undefined),108.4*,-1.8,-22.2,311.0
COc1ccccc1-c1cc(C(F)(F)F)nc(S(=O)(=O)CCCC(=O)Nc2cc(C)on2)n1,-0.4,3.8,7.5,446.2
Cc1cc(C)c2sc(N(CCCN(C)C)C(=O)c3ccc(S(=O)(=O)N4CCc5ccccc5C4)cc3)nc2c1,-3.4,-2.6,-1.1,383.4
Cc1ccc(-c2cc(C(F)F)n3ncc(C(=O)N4CCCc5ccccc54)c3n2)cc1,-2.2,7.4,382.8*,264.1
COc1cccc(/C=N/NC(=O)CNC(=O)C(c2ccccc2)c2ccccc2)c1O,13.7*,-19.0,11.8,252.3
CCC(C)(C(=O)NC1CCCC1)N(Cc1cccs1)C(=O)Cc1cccs1 (centres undefined),1.5,-5.9,-0.4,34.6*
CC(C)(C)c1ccc(CNC(=O)c2ccc3c(c2)NC(=O)CO3)cc1,-0.6,1.2,331.4*,90.5
CCOC(=O)N1CCN(S(=O)(=O)c2ccc(OCC(=O)OC)c(Cl)c2)CC1,-1.6,52.6,286.7*,584.2
CCCc1cnc(N2CCN(S(=O)(=O)c3cccs3)CC2)nc1,-0.1,0.6,-12.1,465.0
COc1ccc(S(=O)(=O)Nc2cccc3c2O[C@H](CN(C)Cc2ccc(C(=O)O)cc2)[C@@H](C)CN([C@H](C)CO)C3=O)cc1,/,58.2*,-10.8,155.0
CSc1ccccc1NC(=O)CSc1nnnn1-c1ccccc1SC,-1.1,9.3,-10.1,509.2
Cc1ccc(C(C)C)c(OCc2ccc(C(=O)N/N=C/c3ccc(O)c(O)c3)cc2)c1,-3.6,-11.9,4.0,301.1
COc1cccc(CC(=O)n2nc(N)c3cc4ccc(OC)cc4nc32)c1,-0.7,-1.0,-5.7,553.6
O=c1[nH]c(-c2ccc3c(c2)OCO3)nc2c1sc(=S)n2-c1ccccc1,0.3,-4.9,172.0,183.0
CC[C@]12c3[nH]c4ccccc4c3CCN1C(=O)C(CC(=O)NCCCOC)C[C@@H]2C(=O)N1CCN(C(=O)C2CC2)CC1 (some centres undefined),/,52.7*,4.4,141.2
SMILES,HIF activator,JMJD2C inh,Mot1-301 SUMO,T cell modulator
O=C(CNC(=O)C1CCCCC1)NCc1ccco1,0.1,-0.3,-9.5,202.2
O=C(/C=C/c1ccco1)Oc1cc(Br)cc(/C=N/NC(=O)c2ccccc2O)c1,96.6*,-0.7,182.4,445.3
COc1cccc(NC(=O)CSc2nnc(Cn3cnc([N+](=O)[O-])n3)n2C)c1,-0.7,-2.7,1.8,523.1
O=S(=O)(NCc1ccccc1)NCc1ccccc1F,0.3,-5.0,-7.9,349.8
COC(=O)c1ccc(Cl)c(NC(=O)CN(c2ccc(OC)cc2)S(=O)(=O)c2ccccc2)c1,-0.1,-5.1,-4.3,299.2
Cc1cc(C(=O)O)oc(=O)c1,219.3*,-11.4,-6.3,428.7
O=C(Nc1ccc(Cl)cc1)N1CCN(c2ccccc2)CC1,0.7,51.9*,9.0,195.5
C=CCNC(=O)N1CCC(n2nccc2NC(=O)CCCc2ccccc2)CC1,-0.3,-20.8,-2.6,293.6
O=C(Nc1nc2c(F)cc(F)cc2s1)c1ccccn1,10.4*,-3.9,14.1,242.1
O=C(COC(=O)c1ccc(Br)o1)Nc1ccc(N2CCOCC2)cc1,/,/,/,301.6
CCOc1ccccc1NC(=O)CSc1ncnc2c1oc1ccccc12,69.0*,-44.2,-2.2,307.0
Cc1ccc(NC(=O)CSc2nc3sc(C)cc3c(=O)n2C)cc1,-0.7,-0.2,12.4,419.1
CCN(C(=O)c1cc2c(=O)[nH]c3ccc(C)cc3c2s1)c1ccc(F)cc1,0.3,59.9,0.2,323.5
CCN(CC)S(=O)(=O)c1ccc2c(c1)c(=O)c(C(=O)NCCc1ccccc1)cn2C,-1.0,-7.2,-1.0,100.1
CCCOc1ccc(S(=O)(=O)n2cc(F)c(=O)[nH]c2=O)cc1,0.4,-16.5,-4.0,177.3
O=C(O)CCC(=O)N1N=C(c2ccc(Br)cc2)CC1c1cccc(Br)c1 (centres undefined),0.6,8.0,-0.5,224.2
CCc1ccc(OCC(=O)Nc2ccncc2)cc1,-0.3,-8.7,17.0,295.3
O=C(O)/C=C/c1ccc(-n2ccnc2)cc1,-0.2,10.7,-7.3,352.8
NC(=O)COc1cccc2cccnc12,-0.3,73.6*,-14.0,381.4
COc1ccccc1C(c1nnnn1CC1CCCO1)N1CCC(C(N)=O)CC1 (centres undefined),14.9*,-10.0,-1.8,500.0
CCOc1ccc(OCCNC(=O)C(NC(=O)c2c(F)cccc2F)C(C)C)cc1 (centres undefined),/,3.5,-13.8,i
COc1ccccc1C1=Nn2c(nnc2C2CCCCC2)SC1,/,-0.3,353.7*,238.7
COc1ccccc1CN1C[C@@H]2C[C@@H](c3[nH]c4c(C)cccc4c3C)N3CCC[C@@]23C1=O,0.1,-3.4,5.9,279.6
CCOCCSc1n[nH]c(=O)n1CCc1ccccc1,1.3,2.2,4.1,71.2
C(=N\Nc1ccccc1)/c1nc2ccccc2s1,2.4,0.6,-13.6,364.8
COc1ccc(-n2c(C)n[nH]c2=O)cc1OC,-0.7,-6.1,347.3*,954.2
Cc1cc(C)cc(N2C(=O)CC(Sc3nnnn3-c3ccccc3)C2=O)c1 (centres undefined),1.7,-2.1,292.4*,321.3
O=C(CSc1nc(=O)n2ccccc2n1)N1CCCCCC1,-0.2,-18.8,5.6,180.1

# High-throughput results from PubChem.
